Source: PMC3983365 (Journal of medicinal chemistry, 2014)

Key:
[1] = biological target: c-Met (Homo sapiens, UniProt P08581); assay: scanMAX kinase screen, c-Met; type: binding; details: at 10 μM
In short: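 Kinase-tagged T7 phage (BL21-derived E. coli host) or HEK-293-made DNA-tagged kinase competed against an immobilised active-site ligand on streptavidin magnetic beads, with test compound at 10 μM (from 40× DMSO stock). Run in SeaBlock/PBS/Tween/DTT binding buffer for 1 h at room temperature. Beads then washed and eluted with 0.5 μM non-biotinylated ligand; kinase in eluate quantified by qPCR.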

[2] = biological target: Hsp90; assay: Hsp90 binding assay; details: read-out: Hsp90 binding; binding to SKBr3 cell extracts; competition with GM-Cy3B
[3] = test system: scanMAX 402 kinase panel; assay: scanMAX kinase screen; type: binding; details: at 10 μM
In short: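 Competition binding: DNA-tagged kinases (T7 phage in BL21-derived E. coli lysates, or HEK-293-expressed) mixed with biotinylated-ligand streptavidin magnetic beads and test compound (10 μM; 40× DMSO stocks) in SeaBlock/0.17× PBS/Tween 20/6 mM DTT, 1 h RT. Beads washed, eluted 30 min with 0.5 μM free ligand; bound kinase by qPCR. S-score: kinases bound divided by distinct non-mutant kinases tested.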

[4] = test system: PARP; assay: PARP cleavage by Western blot in SKBr3; type: cell-based; details: Homo sapiens, SK-BR-3, read-out: cPARP (PARP cleavage)
In short: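 SK-BR-3 cells grown in DME/F12 with 10% FBS, 1% L-glutamine and penicillin/streptomycin to 60–70% confluence, then exposed to test compound or DMSO vehicle. Lysed in 50 mM Tris pH 7.4, 150 mM NaCl, 1% NP-40; protein by BCA. 10–50 μg lysate run on SDS–PAGE, blotted to nitrocellulose, probed with rabbit anti-PARP p85 fragment (1:500), then peroxidase secondary (1:3000).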

[5] = Aqueous solubility; type: physicochemical
[6] = biological target: Hsp70; details: read-out: Kd for Hsp70; cited from earlier work
[7] = LC/MS–MS analyses of cellular extracts; type: in vitro ADME; details: after 10 min of incubation; data not shown

Chain of c-Met (P08581 25-1390): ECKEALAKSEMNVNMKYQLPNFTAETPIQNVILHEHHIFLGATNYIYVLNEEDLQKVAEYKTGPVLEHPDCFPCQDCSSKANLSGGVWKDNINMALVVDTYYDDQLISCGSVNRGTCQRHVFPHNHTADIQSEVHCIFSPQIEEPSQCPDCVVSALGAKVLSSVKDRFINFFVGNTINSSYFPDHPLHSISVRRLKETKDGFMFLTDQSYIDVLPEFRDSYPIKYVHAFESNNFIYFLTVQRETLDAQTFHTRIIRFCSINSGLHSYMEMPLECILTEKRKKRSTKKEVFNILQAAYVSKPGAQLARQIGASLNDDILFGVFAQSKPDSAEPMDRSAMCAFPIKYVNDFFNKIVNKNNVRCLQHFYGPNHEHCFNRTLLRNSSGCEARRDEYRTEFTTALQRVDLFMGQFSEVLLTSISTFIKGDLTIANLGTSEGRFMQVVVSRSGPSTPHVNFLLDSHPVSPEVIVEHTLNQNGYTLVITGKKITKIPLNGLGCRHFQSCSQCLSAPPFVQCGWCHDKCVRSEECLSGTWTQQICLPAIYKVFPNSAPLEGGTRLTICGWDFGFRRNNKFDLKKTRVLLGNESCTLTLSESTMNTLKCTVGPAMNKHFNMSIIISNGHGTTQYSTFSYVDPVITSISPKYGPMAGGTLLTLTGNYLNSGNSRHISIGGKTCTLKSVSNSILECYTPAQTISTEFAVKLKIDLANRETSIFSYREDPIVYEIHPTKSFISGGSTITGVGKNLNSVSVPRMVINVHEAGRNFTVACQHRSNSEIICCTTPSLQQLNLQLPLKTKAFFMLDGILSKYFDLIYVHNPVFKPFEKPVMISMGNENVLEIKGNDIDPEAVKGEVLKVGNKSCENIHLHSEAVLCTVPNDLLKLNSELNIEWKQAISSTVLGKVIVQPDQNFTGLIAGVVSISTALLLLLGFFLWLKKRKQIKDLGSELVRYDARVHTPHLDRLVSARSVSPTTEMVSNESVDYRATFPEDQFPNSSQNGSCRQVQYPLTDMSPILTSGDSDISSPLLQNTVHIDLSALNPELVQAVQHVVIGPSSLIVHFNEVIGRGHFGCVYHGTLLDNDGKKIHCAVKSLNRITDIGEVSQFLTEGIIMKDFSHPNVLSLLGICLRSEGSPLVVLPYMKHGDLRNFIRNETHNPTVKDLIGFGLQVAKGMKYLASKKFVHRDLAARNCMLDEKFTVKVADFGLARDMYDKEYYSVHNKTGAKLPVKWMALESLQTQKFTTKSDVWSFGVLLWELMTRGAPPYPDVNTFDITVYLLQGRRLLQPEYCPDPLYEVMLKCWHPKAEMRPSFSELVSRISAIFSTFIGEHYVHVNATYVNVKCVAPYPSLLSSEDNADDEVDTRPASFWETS

| SMILES | IC50 [2] | other results |
| --- | --- | --- |
| C=CC(=O)Nc1cc(N)nc(Sc2c(OC)nc(N3CCN(C)CC3)nc2OC)n1 [17a, N-(6-Amino-2-((4,6-dimethoxy-2-(4-methylpiperazin-1-yl)-pyrimidin-5-yl)thio)pyrimidin-4-yl)acrylamide] | > 500 µM | kinase hit in scanMAX screen [1]: potential low-affinity kinase hit; activity against the scanMAX 402 kinase panel [3]: inert; EC50 [4]: 2 µM |
| C=CC(=O)Nc1cc(N)nc(Sc2c(OCC)nc(N3CCN(C)CC3)nc2OCC)n1 [20a, N-(6-Amino-2-((4,6-diethoxy-2-(4-methylpiperazin-1-yl)-pyrimidin-5-yl)thio)pyrimidin-4-yl)acrylamide] | > 500 µM |  |
| C=CC(=O)Nc1cc(N)nc(Sc2c(OCC)nc(N3CCCCC3)nc2OCC)n1 [20c, N-(6-Amino-2-((4,6-diethoxy-2-(piperidin-1-yl)pyrimidin-5-yl)-thio)pyrimidin-4-yl)acrylamide] | > 500 µM |  |
| C=CC(=O)Nc1ccnc(Sc2c(OC)nc(N3CCN(C)CC3)nc2OC)n1 [27a, N-(2-((4,6-Dimethoxy-2-(4-methylpiperazin-1-yl)pyrimidin-5-yl)-thio)pyrimidin-4-yl)acrylamide] | > 500 µM |  |
| C=CC(=O)Nc1ccnc(Sc2c(OC)nc(N3CCCC3)nc2OC)n1 [27d, N-(2-((4,6-Dimethoxy-2-(pyrrolidin-1-yl)pyrimidin-5-yl)thio)-pyrimidin-4-yl)acrylamide] | > 500 µM | aqueous solubility [5]: poor aqueous solubility |
| C=CC(=O)Nc1ccnc(Sc2c(C)nc(N3CCN(C)CC3)nc2C)n1 [42a, N-(2-((4,6-Dimethyl-2-(4-methylpiperazin-1-yl)pyrimidin-5-yl)-thio)pyrimidin-4-yl)acrylamide] | > 500 µM | EC50 [4]: 5 µM |
| C=C(C)C(=O)Nc1ccnc(Sc2c(C)nc(N3CCN(C)CC3)nc2C)n1 [42c, N-(2-((4,6-Dimethyl-2-(4-methylpiperazin-1-yl)pyrimidin-5-yl)-thio)pyrimidin-4-yl)methacrylamide] | > 500 µM |  |
| C=CC(=O)Nc1cc(N)nc(Sc2c(OC)nc(N3CCN(CCOCCOCCOCCO)CC3)nc2OC)n1 [44a] | > 500 µM |  |
| C=CC(=O)Nc1cc(N)nc(Sc2c(OC)nc(N3CCN(C)CC3)nc2OCCOCCOCCOCCO)n1 [45a] | > 500 µM |  |
| Nc1ncnc2c1ncn2[C@@H]1O[C@H](COP(=O)(O)OP(=O)(O)O)[C@@H](O)[C@H]1O [ADP] |  | Kd [6]: 0.11 to 0.5 µM |
| O=c1c(O)c(-c2cc(O)c(O)c(O)c2)oc2cc(O)cc(O)c12 [compound 4, myricetin, reference compound] |  | stability in the cells (agent detected in cellular extracts) [7]: virtually undetectable; EC50 [4]: > 100 µM |
| N#Cc1ccc(COC[C@H]2O[C@@H](n3c(NCc4ccc(Cl)c(Cl)c4)nc4c(N)ncnc43)[C@H](O)[C@@H]2O)cc1 [compound 7, reference compound] |  | Kd [6]: 0.3 µM |
| C=CC(=O)Nc1cc(N)nc(Sc2c(OC)nc(N)nc2OC)n1 [compound 31, N-(6-Amino-2-((2-amino-4,6-dimethoxypyrimidin-5-yl)thio)-pyrimidin-4-yl)acrylamide] | > 500 µM |  |
| C=CC(=O)Nc1cccc(Sc2c(OC)nc(N3CCOCC3)nc2OC)c1 [compound 37, N-(3-((4,6-Dimethoxy-2-morpholinopyrimidin-5-yl)thio)phenyl)-acrylamide] | > 500 µM |  |
